Data: paper PMC5063151 (Chemmedchem, 2015)
Blank lines part the entries; values can stand above or below the compound they belong to.

How the values were obtained:
[1] = biological target: T1, methyl‐13C‐Met‐labeled VEGF (Homo sapiens, UniProt P15692); assay: Protein-observed CSP with methyl‐13C‐Met‐labeled VEGF; assay type: binding
T1 sequence (P15692 217-315): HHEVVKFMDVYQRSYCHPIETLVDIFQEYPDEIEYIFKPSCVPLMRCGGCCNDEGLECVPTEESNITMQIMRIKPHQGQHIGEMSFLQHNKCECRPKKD
Outline: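 Methyl‑13C‑Met‑labeled VEGF at 30 μM in 25 mM sodium phosphate pH 7.0, 50 mM NaCl, 10% D2O, usually at 45 °C. 1H–13C HSQC used 256×96 points with 8 scans per increment. 13C‑decoupled‑13C‑filtered 1D 1H spectra used 2048 points and 128 scans. KD came from ligand‑titration chemical shift perturbations.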

[2] = test system: VEGF11−109 (VEGF); assay: STD and WaterLOGSY ligand-observed NMR binding experiments; conditions: STD, 1 mM baicalin, 10 μM VEGF, 298 K
Outline: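 Ligand‑observed STD and WaterLOGSY were run with 10 μM VEGF and 0.5 or 1 mM test compound in 25 mM sodium phosphate pH 7.0, 50 mM NaCl, […], at 37, 25 or 5 °C on 600/500 MHz spectrometers. On‑resonance saturation targeted the aliphatic protein region (STD) or the water signal (WaterLOGSY). Binding was judged from ligand STD/WaterLOGSY signals.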

[3] = test system: VEGF (v107 / receptor binding site); assay: STD competition assay with peptide v107; conditions: 1 mM baicalin, 10 μM VEGF, 298 K, 50 and 100 μM v107

Methionine perturbations on 13C‐filtered‐13C‐decoupled 1H NMR spectra of VEGF ([1]; baicalin‐related flavonoids of Figure 7 a): induced methionine perturbations
Compound: O=c1c(O[C@@H]2O[C@H](CO)[C@@H](O)[C@H](O)[C@H]2O)c(-c2ccc(O)c(O)c2)oc2cc(O)cc(O)c12 [quercetin‐3‐β‐glucoside]

VEGF binding affinity from titration experiments ([1]; CSP titration, methyl‐13C‐Met‐labeled VEGF): low‐millimolar range
Compound: &D‐Pro‐Trp‐Glu‐D‐Pro‐Trp‐Glu& (head to tail)

Binding of isolated compound to VEGF [2]: able to bind VEGF
Compound: O=C(O)[C@H]1O[C@@H](Oc2cc3oc(-c4ccccc4)cc(=O)c3c(O)c2O)[C@H](O)[C@@H](O)[C@@H]1O [baicalin]
STD competition with v107 (reduction of ligand STD signals) [3]: baicalin and v107 compete for the same binding site
